Active and inactive are the calls of the source. No cut-off for these calls is given here.
Assays:
[1] = target: T1, Bromodomain-containing protein 4 (Homo sapiens, UniProt O60885); assay: (§1) Inhibition of His-tagged BRD4 bromodomain-1 (unknown origin) expressed in Escherichia coli BL21(DE3) at 20 uM using SGRGK(Ac)-GG-K(Ac)-GLG-K(Ac)-GGA-K(Ac)-RHRKVGG-K-Biotin as substrate preincubated for 15 mins followed by substrate addition measured after 10 mins by Alphascreen assay relative to control
In short: (§2)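 His-tagged BRD4_BD1 purified by Ni-NTA, anion exchange and gel filtration, tag retained. Assay buffer: 20 mM HEPES pH 7.4, 0.1% BSA, 0.01% Triton X-100, 1 mM DTT. Protein preincubated with compound 15 min at room temperature, biotinylated tetra-acetyl peptide added for 10 min, then streptavidin donor and nickel chelate acceptor beads for 60 min. Compounds screened at 20 and 5 µM; IC50 from three independent experiments.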

[2] = target: T1, Bromodomain-containing protein 4; assay: as §1, with “5” for “20”; in short: as §2
[3] = target: T1, Bromodomain-containing protein 4; assay: as §1, with “100” for “20”
[4] = target: T1, Bromodomain-containing protein 4; assay: Inhibition of His-tagged BRD4 bromodomain-1 (unknown origin) expressed in Escherichia coli BL21(DE3) using SGRGK(Ac)-GG-K(Ac)-GLG-K(Ac)-GGA-K(Ac)-RHRKVGG-K-Biotin as substrate preincubated for 15 mins followed by substrate addition measured after 10 mins by Alphascreen assay; in short: as §2
[5] = target: T1, Bromodomain-containing protein 4; assay: Binding affinity to His-tagged BRD4 bromodomain-1 (unknown origin) expressed in Escherichia coli BL21(DE3) assessed as change in melting temperature at 100 uM by SYPRO orange dye based thermal shift assay
In short: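 Buffer of 20 mM HEPES pH 7.4, 100 mM NaCl and 1 mM DTT, with 5× SYPRO Orange and 5 µM BRD4_BD1. Compound at 100 µM or 0.5% DMSO, DMSO matched across wells. Heated at 2.5 °C/min from 25 to 95 °C. Tm compared with the DMSO control.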

[6] = target: T1, Bromodomain-containing protein 4; assay: Inhibition of BRD4 in human MV4-11 cells assessed as downregulation of Bcl2 mRNA expression after 6 hrs by RT-PCR analysis; format: cell-based
In short: (§3)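 MV4-11 cells at 5×10⁵/mL treated 6 h with various compound concentrations or DMSO. c-Myc, Bcl-2 and CDK6 transcripts quantified by qRT-PCR, normalized to B2M by the ΔΔCt method.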

[7] = target: T1, Bromodomain-containing protein 4; assay: Inhibition of BRD4 in human MV4-11 cells assessed as downregulation of c-MYC mRNA expression after 6 hrs by RT-PCR analysis; format: cell-based; in short: as §3
[8] = target: T1, Bromodomain-containing protein 4; assay: Inhibition of BRD4 in human MV4-11 cells assessed as downregulation of CDK6 mRNA expression after 6 hrs by RT-PCR analysis; format: cell-based; in short: as §3
[9] = target: T1, Bromodomain-containing protein 4; assay: Inhibition of BRD4 in human MV4-11 cells assessed as downregulation of c-MYC protein expression after 6 hrs by Western blot analysis; format: cell-based
In short: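 MV4-11 cells at 5×10⁵/mL treated 6 h with various compound concentrations or DMSO. Immunoblotted with anti-c-Myc (1:1000, 4 °C overnight), then anti-rabbit secondary (1:10000, 1 h, room temperature).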

[10] = target: T1, Bromodomain-containing protein 4; assay: Inhibition of BRD4 (unknown origin) by Alphascreen assay; in short: as §2

inhibition [1] | inhibition [2] | IC50 [4] | Compound | further results
71% | 37% |  | CCN1C(=O)c2cccc3c(S(=O)(=O)N[C@@H](Cc4ccccc4)C(=O)OC)ccc1c23 | 
8% | inactive | 69.2 µM | O=C1c2cccc3c(S(=O)(=O)N4CCCC4)ccc(c23)N1CCO | inhibition [3]: > 90%
39% | inactive |  | CCN1C(=O)c2cccc3c(S(=O)(=O)N4CCC[C@@H]4C(=O)Nc4ccccc4C)ccc1c23 | 
inactive | inactive | 18.7 µM | CN(C)C(=O)CN1C(=O)c2cccc3c(S(=O)(=O)N4CCCC4)ccc1c23 | inhibition [3]: > 90%
74% | 23% |  | CCN1C(=O)c2cccc3c(S(=O)(=O)N4CCC(CN)CC4)ccc1c23 | 
inactive | inactive |  | CCN1C(=O)c2cccc3c(S(=O)(=O)N4CCC[C@@H](N)C4)ccc1c23 | 
50% | 7% |  | CCN1C(=O)c2cccc3c(S(=O)(=O)N4CCC[C@@H]4C(=O)NO)ccc1c23 | 
67% | 21% | 27.5 µM | CCN1C(=O)c2cccc3c(S(=O)(=O)N4CC[C@@H](O)C4)ccc1c23 | inhibition [3]: > 90%
82% | 33% |  | CCN1C(=O)c2cccc3c(S(=O)(=O)Nc4ccccc4OC)ccc1c23 | 
100% | 87% | 1.43 µM | CCN1C(=O)c2cccc3c(S(=O)(=O)N4CCC[C@@H]4C(=O)Nc4ccccc4)ccc1c23 | ΔTm [5]: 13.9 °C
8% | 17% | 13.3 µM | CCN1C(=O)c2cccc3c(S(=O)(=O)N4CC[C@@H](OC)C4)ccc1c23 | inhibition [3]: > 90%
98% | 66% | 3.02 µM | CCN1C(=O)c2cccc3c(S(=O)(=O)N4CCC[C@@H]4C(=O)O)ccc1c23 | inhibition [6]: Dose-dependent effect; inhibition [7]: Dose-dependent effect; inhibition [8]: Dose-dependent effect; ΔTm [5]: 10.5 °C; inhibition [9]: Dose-dependent effect
99% | 58% | 47.3 µM | CCN1C(=O)c2cccc3c(S(=O)(=O)N4CCCCC4)ccc1c23 | inhibition [3]: > 90%
15% | inactive | 11 µM | CCCN1C(=O)c2cccc3c(S(=O)(=O)N4CCCC4)ccc1c23 | inhibition [3]: > 90%
25% | 5% |  | CN1C(=O)c2cccc3c(S(=O)(=O)N4CCCC4)ccc1c23 | 
inactive | 3% |  | CCN1C(=O)c2cccc3c(S(=O)(=O)N4CC[C@@H](N)C4)ccc1c23 | 
14% | inactive |  | CCN1C(=O)c2cccc3c(S(=O)(=O)N4CCC[C@H](O)C4)ccc1c23 | 
100% | 93% | 1.02 µM | CCN1C(=O)c2cccc3c(S(=O)(=O)N4CCC[C@@H]4C(=O)NN)ccc1c23 | inhibition [6]: Dose-dependent effect; inhibition [7]: Dose-dependent effect; inhibition [8]: Dose-dependent effect; ΔTm [5]: 7.8 °C; inhibition [9]: Dose-dependent effect
22.4% | 11% |  | CCN1C(=O)c2cccc3c(S(=O)(=O)N4CCC[C@H]4CO)ccc1c23 | 
89% | 42% |  | CCN1C(=O)c2cccc3c(S(=O)(=O)N4CCC[C@@H]4C(=O)Nc4ccc(Cl)cc4)ccc1c23 | 
97% | 55% |  | CCN1C(=O)c2cccc3c(S(=O)(=O)N4CCOCC4)ccc1c23 | 
95% | 57% | 13.3 µM | CCN1C(=O)c2cccc3c(S(=O)(=O)N4CC[C@@H](NC(=O)OC(C)(C)C)C4)ccc1c23 | inhibition [3]: > 90%
53% | inactive |  | CCN1C(=O)c2cccc3c(S(=O)(=O)NCC(=O)O)ccc1c23 | 
88% | 37% | 50.7 µM | CCN1C(=O)c2cccc3c(S(=O)(=O)N4CC[C@H](NC(=O)OC(C)(C)C)C4)ccc1c23 | inhibition [3]: > 90%
inactive | inactive |  | CCN1C(=O)c2cccc3c(S(=O)(=O)N4CC[C@H](N)C4)ccc1c23 | 
89% | 21% |  | CCN1C(=O)c2cccc3c(S(=O)(=O)N[C@H](C(=O)OC)C(C)C)ccc1c23 | 

inhibition [1] | inhibition [2] | IC50 [4] | Compound | further results
inactive | inactive |  | CCN1C(=O)c2cccc3c(S(=O)(=O)N4CCC[C@@H]4C(=O)Nc4ccccc4O)ccc1c23 | 
88% | 35% |  | CCN1C(=O)c2cccc3c(S(=O)(=O)N4CC[C@H](O)C4)ccc1c23 | 
60% | 41% |  | CCN1C(=O)c2cccc3c(S(=O)(=O)NCCC(=O)O)ccc1c23 | 
inactive | inactive |  | CCN1C(=O)c2cccc3c(S(=O)(=O)N4CCC[C@H](N)C4)ccc1c23 | 
51% | 8% |  | CCN1C(=O)c2cccc3c(S(=O)(=O)N4CCC[C@@H]4C(=O)Nc4ccc(C)cc4)ccc1c23 | 
20% | 9% |  | CCN1C(=O)c2cccc3c(S(=O)(=O)N4CCC[C@@H](NC(=O)OC(C)(C)C)C4)ccc1c23 | 
82% | 29% | 42.2 µM | CCN1C(=O)c2cccc3c(S(=O)(=O)N(CC)CC)ccc1c23 | inhibition [3]: > 90%
inactive | inactive |  | CCN1C(=O)c2cccc3c(S(=O)(=O)N[C@H](C(=O)O)C(C)C)ccc1c23 | 
 |  |  | Cc1sc2c(c1C)C(c1ccc(Cl)cc1)=C[C@@H](CC(=O)OC(C)(C)C)c1nnc(C)n1-2 | IC50 [10]: 0.077 µM
80% | 28% |  | CCN1C(=O)c2cccc3c(S(=O)(=O)N4CC[C@H](OC)C4)ccc1c23 | 
61% | 27% |  | CCN1C(=O)c2cccc3c(S(=O)(=O)N4CCC[C@@H]4C(=O)OC)ccc1c23 | 
12% | inactive |  | CCOC(=O)CNS(=O)(=O)c1ccc2c3c(cccc13)C(=O)N2CC | 
16% | inactive |  | CCN1C(=O)c2cccc3c(S(=O)(=O)N4CCC(N)CC4)ccc1c23 | 
20% | 7% |  | CCN1C(=O)c2cccc3c(S(=O)(=O)N4CCC[C@H](NC(=O)OC(C)(C)C)C4)ccc1c23 | 
45% | 18% |  | CCN1C(=O)c2cccc3c(S(=O)(=O)N4CCC(NC(=O)OC(C)(C)C)CC4)ccc1c23 | 
inactive | inactive |  | CCN1C(=O)c2cccc3c(S(=O)(=O)NCCCO)ccc1c23 | 
100% | 98% | 1.55 µM | CCN1C(=O)c2cccc3c(S(=O)(=O)NCCO)ccc1c23 | ΔTm [5]: 13.2 °C
9% | 7% | 12.7 µM | CC(=O)N1C(=O)c2cccc3c(S(=O)(=O)N4CCCC4)ccc1c23 | inhibition [3]: > 90%
27% | 9% | 32.2 µM | CCN1C(=O)c2cccc3c(S(=O)(=O)N4CCC[C@@H](O)C4)ccc1c23 | inhibition [3]: > 90%
63% | 18% |  | CCN1C(=O)c2cccc3c(S(=O)(=O)N4CCC[C@@H]4C(=O)Nc4ccc(O)cc4)ccc1c23 | 
 |  |  | O=C(c1ccccc1)c1ccc(NS(=O)(=O)c2cccc(Br)c2)cc1 | inhibition [3]: > 90%
18% | inactive |  | CCN1C(=O)c2cccc3c(S(=O)(=O)N4CCC(CNC(=O)OC(C)(C)C)CC4)ccc1c23 | 
inactive | 4% |  | CCN1C(=O)c2cccc3c(S(=O)(=O)N[C@@H](Cc4ccccc4)C(=O)O)ccc1c23 | 
4% | inactive | 23.1 µM | O=C(O)CN1C(=O)c2cccc3c(S(=O)(=O)N4CCCC4)ccc1c23 | inhibition [3]: > 90%
4% | 9% |  | CCN1C(=O)c2cccc3c(S(=O)(=O)N4CCC[C@@H]4CO)ccc1c23 | 
66% | 29% |  | CCN1C(=O)c2cccc3c(S(=O)(=O)NCCC(=O)OC)ccc1c23 | 

From ChEMBL document CHEMBL4152245, “Design, synthesis and biological evaluation of benzo[cd]indol-2(1H)-ones derivatives as BRD4 inhibitors” (Eur J Med Chem, 2018)
